The text below walks through data of ChEMBL document CHEMBL2046337, “Inhibitors for Bacterial Cell-Wall Recycling” (ACS Med Chem Lett, 2012).

In general, Kd refers to the constant that tells how readily two partners part at equilibrium. The term Ki denotes a measure of affinity in units of concentration, obtained from inhibition or displacement. Usually Km stands for the concentration of substrate that gives half-maximal velocity. The kcat is the number of substrate molecules converted per active site and unit of time at saturation.

Calls of active or inactive are those of the source. No cut-off for these calls is given here.

The target in data set [1] is T1, Membrane-bound lytic murein transglycosylase B (Escherichia coli (strain K12), UniProt P41052).
T1 sequence (P41052 whole entry): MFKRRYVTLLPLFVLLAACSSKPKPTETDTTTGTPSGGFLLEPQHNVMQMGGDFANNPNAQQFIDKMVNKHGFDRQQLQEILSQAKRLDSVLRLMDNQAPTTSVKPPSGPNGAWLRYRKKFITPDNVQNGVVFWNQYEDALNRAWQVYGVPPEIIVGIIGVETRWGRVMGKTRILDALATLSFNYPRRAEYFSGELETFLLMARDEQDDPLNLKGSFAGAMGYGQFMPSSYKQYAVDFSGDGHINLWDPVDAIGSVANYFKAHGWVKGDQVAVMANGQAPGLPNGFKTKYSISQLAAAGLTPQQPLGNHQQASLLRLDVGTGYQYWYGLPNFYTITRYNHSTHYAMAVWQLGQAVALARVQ
Briefly: Binding affinity to Escherichia coli K12 MG1655 His6x-tagged MltB lytic transglycosylase assessed as intrinsic fluorescence of tryptophan and/or tyrosine residues of enzyme. Further details: species or system Escherichia coli K-12. Summed up:
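MltB at 0.25 μM in 50 mM HEPES pH 7.6, 0.20 M NaCl, Brij-35, titrated with aliquots of 42 mM aqueous compound stock; equilibrated at 25 °C with stirring after each addition. Emission read at 334.06 nm (excitation 280 nm, scan 290-450 nm), corrected for dilution. Kd from fit to one-site saturation model, with or without a non-specific binding term.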

Data set [2] has as its target Beta-hexosaminidase (Pseudomonas aeruginosa (strain ATCC 15692 / PAO1 / 1C / PRS 101 / LMG12228), UniProt Q9HZK0). Description: Competitive inhibition of Pseudomonas aeruginosa PAO1 NagZ using PNP-GlcNAc as substrate assessed as release of 4-nitrophenolate ion after 4 mins by spectrophotometric analysis. A digest of the protocol: (§1)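 His-tagged NagZ, purified by Ni-affinity, at 40 nM in PBS pH 7.4 (500 µL reaction). Substrate was PNP-GlcNAc at 0.1–1 mM. 4-Nitrophenolate release was followed at 400 nm for 4 min at 25 °C, in triplicate.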

Data set [3] is described as follows: Activity at NagZ expressed in Escherichia coli BL21 DE3 after 35 mins by HPLC analysis.
Data set [4] in a line: Ratio of Kcat to Km for NagZ expressed in Escherichia coli BL21 DE3 after 35 mins by HPLC analysis.
Data set [5] addresses Beta-hexosaminidase (Pseudomonas aeruginosa (strain ATCC 15692 / PAO1 / 1C / PRS 101 / LMG12228)) (UniProt Q9HZK0). Briefly: Inhibition of Pseudomonas aeruginosa PAO1 NagZ using PNP-GlcNAc as substrate assessed as release of 4-nitrophenolate ion after 4 mins by spectrophotometric analysis. A digest of the protocol:
as §1

Substrate in data set [6]: CO[C@@H]1O[C@H](CO)[C@@H](O[C@@H]2O[C@H](CO)[C@@H](O)[C@H](O)[C@H]2NC(C)=O)[C@H](O[C@H](C)C(=O)N[C@@H](C)C(=O)N[C@H](CCC(=O)N[C@@H](CCC[C@@H](N)C(=O)O)C(=O)N[C@H](C)C(=O)N[C@H](C)C(=O)O)C(=O)O)[C@H]1NC(C)=O
Briefly: Activity at Pseudomonas aeruginosa PAO1 NagZ after 35 mins by HPLC analysis. A digest of the protocol:
(§2)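 His-tagged NagZ (pET28a, expressed in E. coli BL21 star (DE3), Ni-affinity purified) at 40 nM in PBS pH 7.4. Substrate was GlcNAc-anhMurNAc-pentapeptide or GlcNAc-MurNAc-pentapeptide at 0.15–0.9 mM, 25 °C, 35 min. Reactions were stopped with two volumes of 0.075% TFA. Substrate and product were quantified by C18 reversed-phase HPLC against an internal standard (Nα,Nε-diacetyl-L-Lys-D-Ala-D-Ala).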

Substrate in data set [7]: CO[C@@H]1O[C@H](CO)[C@@H](O[C@@H]2O[C@H](CO)[C@@H](O)[C@H](O)[C@H]2NC(C)=O)[C@H](O[C@H](C)C(=O)N[C@@H](C)C(=O)N[C@H](CCC(=O)N[C@@H](CCC[C@@H](N)C(=O)O)C(=O)N[C@H](C)C(=O)N[C@H](C)C(=O)O)C(=O)O)[C@H]1NC(C)=O
Description: Ratio of Kcat to Km for Pseudomonas aeruginosa PAO1 NagZ after 35 mins by HPLC analysis. Summed up: as §2

Regarding `CC(=O)N[C@H]1CN[C@H](CO)[C@@H](O)[C@@H]1O`, in data set [1], the Kd is 174 µM. Moreover, the Ki in data set [2] amounted to 0.3 µM.

For the molecule `CC(=O)N[C@H]1[C@H](O[C@H]2[C@H](O[C@H](C)C(=O)N[C@@H](C)C(=O)N[C@H](CCC(=O)N[C@@H](CCC[C@@H](N)C(=O)O)C(=O)N[C@H](C)C(=O)N[C@H](C)C(=O)O)C(=O)O)[C@@H](NC(C)=O)[C@@H]3OC[C@H]2O3)O[C@H](CO)[C@@H](O)[C@@H]1O`, in data set [3], the Km was determined as 104 µM and the kcat was 6.6 s⁻¹. Moreover, the kcat/Km in data set [4] came to 6.3 ×10⁴ /M/s.

Take `CC(=O)N[C@H]1CN[C@H](CO)[C@@H](O)[C@@H]1O[C@H](C)C(=O)O`: the Kd in data set [1] came out at 1000 µM. In addition, the Ki in data set [2] was determined as 51 µM. In addition, the inhibition entry in data set [5] is “Active”.

On to `CC(=O)N[C@H]1CN[C@H](CO)[C@@H](O)[C@@H]1O[C@H](C)C(=O)N[C@@H](C)C(=O)O`, for which, in data set [1], the Kd was determined as 189 µM. The Ki in data set [2] was determined as 35 µM. Besides, the inhibition result in data set [5] is “Active”.

As to `CC(=O)N[C@H]1CN[C@H](CO)[C@@H](O)[C@@H]1O[C@H](C)C(=O)N[C@@H](C)C(=O)N[C@H](CCC(=O)O)C(=O)O`, the Kd in data set [1] came to 1010 µM. Further, in data set [2], the Ki was found to be 33 µM. The inhibition result in data set [5] was “Active”.

B1: Beta-hexosaminidase (Pseudomonas aeruginosa (strain ATCC 15692 / PAO1 / 1C / PRS 101 / LMG12228)), Q9HZK0 (protein)
chain: MQGSLMLDIGGTWLTAEDRQILRHPEVGGLIIFARNIEHPAQVRELCAAIRAIRPDLLLAVDQEGGRVQRLRQGFVRLPAMRAIADNPNAEELAEHCGWLMATEVQAVGLDLSFAPVLDLDHQRSAVVGSRAFEGDPERAALLAGAFIRGMHAAGMAATGKHFPGHGWAEADSHVAIPEDARSLEEIRRSDLVPFARLAGQLDALMPAHVIYPQVDPQPAGFSRRWLQEILRGELKFDGVIFSDDLSMAGAHVVGDAASRIEAALAAGCDMGLVCNDRASAELALAALQRLKVTPPSRLQRMRGKGYANTDYRQQPRWLEALSALRAAQLID
Take B1: in data set [6], the Km amounted to 165 µM and the kcat is 0.77 s⁻¹. The kcat/Km in data set [7] worked out at 0.5 ×10⁴ /M/s.
